# Compound activity from PubChem BioAssay.
# The list is not random: actives were taken first. Their share in the collection is about 2%.
# Exocytosis inh: lytic granule exocytosis inhibition; TALL-104 LAMP-1 surface exposure, flow cytometry; cells stimulated with thapsigargin and PMA; hit rate 0.66% among 360,000; inhibition, % at 10 µM;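 active = inhibition above about 55%, limit read from the data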
# MT1-MMP act inh: blocks activation of human MT1-MMP; P50281; HT1080 RFP-PRO-GFP cells, GFP/RFP ratio fluorescence, overnight; percent of plate control window, DMSO zero; GFP/RFP ratio change, % at 20 µM; hit rate 0.061% among 360,000; AID 651647;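 active = GFP/RFP ratio change of at least 30% with cell ATP level not reduced by more than half and red fluorescence within 50% of control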
#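 Assay system: HT1080 cells carrying an RFP-PRO-GFP reporter | Dosing: Single dose of 20 µM compound, 1% DMSO final | Incubation: Cells overnight before dosing, compound overnight, 37 °C, 5% CO2 | Evaluation: GFP/RFP fluorescence ratio | Control set: DMSO and RFP-L50D-GFP cell wells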
# FGF22 binding: shifts melting point of recombinant human FGF22 | Q9HCT0 | recombinant FGF22 thermal shift, SYPRO orange fluorescence; percent of sucrose octasulfate shift, DMSO zero | activity (Tm shift, normalised), % at 9.99 µM | hit rate 1.5% among 340,000;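 active = mean Tm shift, scaled 0 neutral to 100 positive control, at about 1.3% or above, every replicate too, limit read from the data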
# ABCB6 inh MLPCN: human ABCB6 transporter inhibition; Q9NP58; K562-ABCB6 porphyrin accumulation, flow cytometry, 1 h; hits give low values; fluorescence ratio to DMSO, % at 10 µM; hit rate 0.19% among 360,000;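 active = fluorescence ratio to DMSO below 75%, the collection mean minus 3 SD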;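 also: signal is porphyrin accumulated inside mitochondria; 100% equals median channel fluorescence of DMSO control wells; lower ratio means ABCB6 inhibition with less porphyrin fluorescence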
# DAGLB inhibitor: blocks human DAGLB lipase activity. HEK293T DAGLB membrane lysate, EnzChek fluorogenic substrate. hit rate 0.059% among 340,000. AID 504411. inhibition, % at 5.17 µM. Q8NCG7; in the data active = inhibition above about 34%;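 also: 0% = enzyme with vehicle and 100% = wells lacking enzyme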
# VLA-4 inh: inhibition in a human VLA-4 binding assay; P13612; AID 2557; inhibition, % (about 7 µM as worked out from the volumes in the protocol); hit rate 0.2% among 330,000; VLA-4 expressing cells, ligand binding flow cytometry; in the data active = inhibition above about 50%
# Target sequence (P13612 whole entry, looked up): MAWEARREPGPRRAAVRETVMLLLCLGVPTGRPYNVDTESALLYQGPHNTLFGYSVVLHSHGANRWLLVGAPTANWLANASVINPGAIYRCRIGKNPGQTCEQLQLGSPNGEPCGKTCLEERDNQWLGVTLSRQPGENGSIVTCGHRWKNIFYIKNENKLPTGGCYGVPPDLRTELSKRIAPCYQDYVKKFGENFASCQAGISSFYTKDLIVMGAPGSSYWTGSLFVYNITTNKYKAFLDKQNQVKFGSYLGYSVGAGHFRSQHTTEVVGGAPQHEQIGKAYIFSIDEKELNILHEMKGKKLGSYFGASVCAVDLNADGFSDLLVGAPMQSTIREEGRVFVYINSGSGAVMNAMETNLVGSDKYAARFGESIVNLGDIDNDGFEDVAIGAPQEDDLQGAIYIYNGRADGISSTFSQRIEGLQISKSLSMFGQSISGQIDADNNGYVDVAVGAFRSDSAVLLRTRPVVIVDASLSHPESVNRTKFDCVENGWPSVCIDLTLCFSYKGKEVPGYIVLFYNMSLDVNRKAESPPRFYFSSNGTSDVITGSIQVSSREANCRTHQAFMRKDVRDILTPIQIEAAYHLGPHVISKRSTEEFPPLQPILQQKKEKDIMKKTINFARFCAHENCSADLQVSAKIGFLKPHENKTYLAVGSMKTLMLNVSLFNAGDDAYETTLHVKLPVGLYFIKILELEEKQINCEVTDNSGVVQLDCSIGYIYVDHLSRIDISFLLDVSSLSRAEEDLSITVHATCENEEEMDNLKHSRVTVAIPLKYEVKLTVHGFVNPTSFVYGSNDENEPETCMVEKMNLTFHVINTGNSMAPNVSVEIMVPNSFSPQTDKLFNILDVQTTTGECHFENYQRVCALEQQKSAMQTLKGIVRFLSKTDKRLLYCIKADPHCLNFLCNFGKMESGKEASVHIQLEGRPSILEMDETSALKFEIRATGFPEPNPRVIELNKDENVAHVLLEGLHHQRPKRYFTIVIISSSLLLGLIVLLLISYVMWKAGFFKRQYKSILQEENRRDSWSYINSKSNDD
# Starred values were filed as active, the others as inactive; / = no result shown.
SMILES,Exocytosis inh,MT1-MMP act inh,FGF22 binding,ABCB6 inh MLPCN,DAGLB inhibitor,VLA-4 inh
COC(=O)CNC(=O)COC(=O)/C=C/c1cccs1,-5.9,0.1,0.1,96.0,-4.2,24.1
CC1CCN(C(=O)COC(=O)c2cc3ccccc3oc2=O)CC1,9.1,6.2,43.5*,102.0,-4.8,9.5
O=c1c2ccccc2sn1-c1cc(S(=O)(=O)N2CCOCC2)ccc1N1CCOCC1,59.3*,-2.3,/,103.0,0.9,11.5
O=C(C1CCN(Cc2cn[nH]c2-c2ccc(F)cc2F)CC1)N1CCOCC1,-0.4,3.2,44.1*,94.0,1.6,2.1
COc1cc(-c2nc3ccccn3c2/N=C/c2cc(OC)c(OC)c(OC)c2)ccc1O,-2.6,6.3,/,96.0,0.6,-7.5
COc1ccccc1NC(=O)N(C)C[C@@H]1Oc2cc(Br)ccc2S(=O)(=O)N([C@H](C)CO)C[C@H]1C,/,/,-0.2,/,/,/
COc1ccc(NC(=O)N(C)C[C@H]2OCCCC[C@@H](C)Oc3ccc(NS(=O)(=O)c4ccc(OC)cc4)cc3C(=O)N([C@H](C)CO)C[C@@H]2C)cc1,/,/,-0.3,/,/,/
O=C1OC(c2ccccc2)(c2ccccc2)c2ccsc21,0.4,2.4,44.1*,99.0,-3.1,/
COc1cccc(-n2c(Cc3cc(=O)[nH]c(=O)[nH]3)nnc2SCc2cccnc2)c1,-0.2,-5.7,-0.5,101.0,4.1,41.5
Cc1cccc(C)c1NC(=S)Nc1ccc(Cl)c(Cl)c1,1.0,11.3,43.4*,100.0,1.9,16.3
COc1cc(CCC(=O)OCC(N)=O)cc(OC)c1OC,-3.5,-1.1,43.5*,91.0,0.6,14.0
Nc1ccccc1N=Cc1ccc(-c2cccc(Cl)c2)o1,96.5*,-1.5,0.7,103.0,-6.0,-4.8
C[C@H](NC(=O)C[C@H]1C=C[C@@H](NC(=O)Cc2ccccn2)[C@H](CO)O1)c1ccccc1,/,/,0.0,/,/,/
COc1ccc(S(=O)(=O)N(C)C[C@H]2OCCCC[C@H](C)Oc3ccc(NC(=O)Nc4cccc5ccccc45)cc3C(=O)N([C@@H](C)CO)C[C@@H]2C)cc1,/,/,1.0,/,/,/
CN(CC(=O)NC1CCN(Cc2ccccc2)CC1)S(=O)(=O)c1ccc2c(c1)c(=O)n(C)c(=O)n2C,-0.8,-0.6,43.2*,98.0,-1.0,9.7
[O-][N+](=C(c1ccccc1)c1ccccc1)c1ccccc1,-11.5,0.2,43.4*,94.0,-0.3,/
O=C(COC(=O)C1CCN(S(=O)(=O)c2cccs2)CC1)c1ccccc1,-1.0,0.4,0.0,95.0,-2.8,4.5
CCN(CC)C(=O)C1=C(C)N(Cc2ccccc2)C(=O)C(CC(=O)NC2CCCCC2)C1 (centres undefined),-1.7,3.0,43.9*,101.0,1.8,/
COc1ccc(OC)c(NC(=O)COC(=O)C2CCCCC2)c1,-4.0,-2.6,44.5*,102.0,-6.5,6.0
CN(C)C(=O)C[C@H]1CC[C@@H]2[C@H](COC[C@H](O)CN2Cc2nccs2)O1,/,/,-0.1,/,/,/
CCNC(=O)CSc1nnc(CN2CCCCCC2=O)n1-c1ccccn1,0.4,3.6,43.2*,98.0,-2.1,5.4
COCc1ccc(CN2CCc3c([nH]c4ccccc34)C2CC(C)C)o1 (centres undefined),5.5,-3.7,43.1*,89.0,-3.2,-1.1
CCN(CC)Cc1cc(Nc2c3ccccc3nc3c4ccccc4n(C)c23)cc(CN(CC)CC)c1O,100.3*,9.7,-0.7,87.0,3.7,/
C[C@H]1CN([C@@H](C)CO)C(=O)c2cc(C3=CCCC3)cnc2O[C@H]1CN(C)C(=O)CN1CCOCC1,/,/,0.1,/,/,/
C[C@@H]1CCCCO[C@H](CN(C)Cc2ccccc2)[C@H](C)CN([C@H](C)CO)C(=O)c2cc(NC(=O)Nc3ccc(F)cc3)ccc2O1,/,/,0.3,/,/,/
SMILES,Exocytosis inh,MT1-MMP act inh,FGF22 binding,ABCB6 inh MLPCN,DAGLB inhibitor,VLA-4 inh
CNS(=O)(=O)c1ccc(NC(=S)Nc2ccc3c(c2)OCO3)cc1,0.8,-0.6,43.5*,106.0,2.9,3.6
COc1ccc(S(=O)(=O)N[C@@H]2CC[C@@H](CC(=O)NCc3ccccc3F)O[C@@H]2CO)cc1,/,/,0.3,/,/,/
C[C@@H]1CN([C@H](C)CO)C(=O)c2cc(NC(=O)NC3CCCCC3)ccc2O[C@@H](C)CCCCO[C@@H]1CN(C)C(=O)Cc1ccccc1,/,/,-0.1,/,/,/
O=C(NC1CC1)c1sc2cc(Cl)ccc2c1Cl,12.8,-6.0,0.2,100.0,-2.4,5.6
CC(=O)Nc1cccc(/C(C)=N/NC(=O)c2cccc(S(=O)(=O)N3CCCC3)c2)c1,-2.8,5.4,-0.5,72.0*,-1.5,/
COc1ccc2c3c([nH]c2c1)[C@@H](CO)N(CC1CC1)CC31CN(C(=O)c2cccc(F)c2)C1,/,/,0.0,/,/,/
Fc1ccc(NC(=S)Nc2cccnc2)cc1,-2.5,-2.0,/,101.0,-2.4,9.7
Nc1ccc(Cc2ccc([N+](=O)[O-])cc2)cc1,-1.2,0.6,43.1*,97.0,1.2,/
CNC(=O)C[C@@H]1CC[C@H]2[C@H](COc3ccc(NC(=O)c4cccc(F)c4)cc3C(=O)N2C)O1,/,/,-0.3,/,/,/
C[C@H](NC(=O)C[C@H]1CC[C@@H](NC(=O)CN2CCOCC2)[C@@H](CO)O1)c1ccccc1,/,/,0.0,/,/,/
CCCCn1c(NC(=O)c2ccccc2)c(C#N)c2nc3ccccc3nc21,13.7,-164.8,/,146.0,-15.6,/
CC(=O)C(Cc1ccccc1)(Cc1ccccc1)C(C)=O,-3.8,-1.1,0.6,91.0,-3.2,3.9
CCCNC(=O)COC(=O)c1ccc(Cl)c(S(=O)(=O)N2CCCC2)c1,-1.1,1.1,/,117.0,-2.0,-15.8
NC(=S)Nc1ccc(Cl)c(Cl)c1,19.2,5.6,0.1,97.0,-0.9,-8.6
O=C(CSC1=NS(=O)(=O)c2cc(F)ccc2N1)Nc1ccc(F)cc1,19.5,-2.5,1.7*,96.0,-0.2,0.5
CCS(=O)(=O)N1CCC2(CC1)CN(C(=O)Nc1cccc(F)c1)[C@H](CO)c1c2c2ccc(OC)cc2n1C,/,/,-0.2,/,/,/
Cc1c(/C=N/Nc2nc3ccccc3[nH]2)c2ccccc2n1C,84.8*,18.8,0.1,94.0,1.7,16.4
CSc1ccccc1NC(=O)CN(C)C(=O)Cc1c[nH]c2ccccc12,6.9,-2.8,/,101.0,3.8,0.4
CCCS(=O)(=O)NC(=O)C1(C)CCCN(C(=O)c2ccccc2Br)C1 (centres undefined),-4.0,2.0,0.3,90.0,/,/
